According to ChEMBL document CHEMBL3102844, “Synthesis and evaluation of Strychnos alkaloids as MDR reversal agents for cancer cell eradication” (Bioorg Med Chem, 2014):
The source made the active and inactive calls. The calls are words filed in the database; no cut-off is given here.

How the values were obtained:
[1] = molecular target: T1, ATP-dependent translocase ABCB1 (Homo sapiens, UniProt P08183); test: Inhibition of p-glycoprotein (unknown origin) overexpressed in human KBV20C cells assessed as potentiation of vincristine-induced cytotoxicity at 0.28 uM incubated for 1 hr prior to vincristine challenge measured after 4 days by MTT assay; format: cell-based; details: 96 h
In short: (§1)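 Pgp-overexpressing KB-MDR or KB-V20C cells, 1000–2000 cells/well in RPMI1640 with 10% FBS, pretreated 1 h with modulator at final 0.07–3.0 µM, then exposed to serial dilutions of vincristine or doxorubicin for four days. […] Viability read by MTT. Cytotoxic-drug IC50 obtained by sigmoid Emax fit; duplicates, three independent experiments.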

[2] = molecular target: T1, ATP-dependent translocase ABCB1; test: Inhibition of human MDR1 overexpressed in human KB cells assessed as potentiation of vincristine-induced cytotoxicity at 0.14 uM incubated for 1 hr prior to vincristine challenge measured after 4 days by MTT assay relative to verapamil; format: cell-based; details: 96 h
KB = test: Cytotoxicity against human KB cells overexpressing human MDR1 assessed as reduction in cell viability after 4 days by MTT assay; format: functional, cell-based
In short: (§2)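 KB-MDR (1000 cells/well) or KB-V20C (2000 cells/well) Pgp-overexpressing KB lines in RPMI1640 with 10% FBS; cultured 4 days with serial concentrations of test compound. Viability read by MTT endpoint absorbance. IC50 obtained by fitting a sigmoid Emax model to viability versus concentration; duplicates from three independent experiments.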

[3] = molecular target: T1, ATP-dependent translocase ABCB1; test: Inhibition of human MDR1 overexpressed in human KB cells assessed as potentiation of doxorubicin-induced cytotoxicity at 1 uM incubated for 1 hr prior to […] measured after 4 days by MTT assay relative to verapamil; format: cell-based; details: 96 h
[4] = Binding affinity to p-glycoprotein (unknown origin) by intrinsic tryptophan fluorescence quenching assay; parameters: species or system Homo sapiens
[5] = molecular target: T1, ATP-dependent translocase ABCB1; test: Inhibition of human MDR1 overexpressed in human KB cells assessed as potentiation of vincristine-induced cytotoxicity at 0.28 uM incubated for 1 hr prior to vincristine challenge measured after 4 days by MTT assay relative to verapamil; format: cell-based; details: 96 h
KBV20C = test: (§3) Cytotoxicity against human KBV20C cells overexpressing pgp assessed as reduction in cell viability after 4 days by MTT assay; format: functional, cell-based; in short: as §2
[6] = as §3; format: functional, cell-based; details: 96 h; in short: as §2
[7] = molecular target: T1, ATP-dependent translocase ABCB1; test: Inhibition of human MDR1 overexpressed in human KB cells assessed as potentiation of vincristine-induced cytotoxicity at 0.07 uM incubated for 1 hr prior to vincristine challenge measured after 4 days by MTT assay relative to verapamil; format: cell-based; details: 96 h
[8] = molecular target: T1, ATP-dependent translocase ABCB1; test: Inhibition of p-glycoprotein (unknown origin) overexpressed in human KBV20C cells assessed as potentiation of vincristine-induced cytotoxicity at 0.07 uM incubated for 1 hr prior to vincristine challenge measured after 4 days by MTT assay; format: cell-based; details: 96 h; in short: as §1
[9] = molecular target: T1, ATP-dependent translocase ABCB1; test: Inhibition of p-glycoprotein (unknown origin) overexpressed in human KBV20C cells assessed as potentiation of vincristine-induced cytotoxicity at 0.14 uM incubated for 1 hr prior to vincristine challenge measured after 4 days by MTT assay; format: cell-based; details: 96 h; in short: as §1
Homo sapiens [10] = species: Homo sapiens; test: Inhibition of human recombinant p-glycoprotein ATPase activity using ATP as substrate at 0.3 to 1 mM after 40 mins by luciferase-mediated Pgp-Glo assay
In short: (§4)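 Reaction started with ATP (5 mM final), 40 min at 37 °C, stopped with ATP detection reagent; residual ATP read by luciferase luminescence. Luminescence difference gives effect on ATPase activity. Triplicates in two independent experiments.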

[11] = molecular target: T1, ATP-dependent translocase ABCB1; test: Inhibition of human MDR1 overexpressed in human KB cells assessed as potentiation of vincristine-induced cytotoxicity at 1 uM incubated for 1 hr prior to vincristine challenge measured after 4 days by MTT assay relative to verapamil; format: cell-based; details: 96 h
[12] = molecular target: T1, ATP-dependent translocase ABCB1; test: Inhibition of human MDR1 overexpressed in human KB cells assessed as potentiation of vincristine-induced cytotoxicity at 3 uM incubated for 1 hr prior to vincristine challenge measured after 4 days by MTT assay relative to verapamil; format: cell-based; details: 96 h
[13] = molecular target: T1, ATP-dependent translocase ABCB1; test: Inhibition of p-glycoprotein (unknown origin) overexpressed in human KBV20C cells assessed as potentiation of vincristine-induced cytotoxicity at 3 uM incubated for 1 hr prior to vincristine challenge measured after 4 days by MTT assay; format: cell-based; details: 96 h
[14] = molecular target: T1, ATP-dependent translocase ABCB1; test: Inhibition of p-glycoprotein (unknown origin) overexpressed in human KBV20C cells assessed as potentiation of vincristine-induced cytotoxicity at 1 uM incubated for 1 hr prior to vincristine challenge measured after 4 days by MTT assay; format: cell-based; details: 96 h
Homo sapiens [15] = species: Homo sapiens; test: Induction of human recombinant p-glycoprotein ATPase activity using ATP as substrate at 0.3 to 1 mM after 40 mins by luciferase-mediated Pgp-Glo assay; in short: as §4

T1 sequence (P08183 whole entry): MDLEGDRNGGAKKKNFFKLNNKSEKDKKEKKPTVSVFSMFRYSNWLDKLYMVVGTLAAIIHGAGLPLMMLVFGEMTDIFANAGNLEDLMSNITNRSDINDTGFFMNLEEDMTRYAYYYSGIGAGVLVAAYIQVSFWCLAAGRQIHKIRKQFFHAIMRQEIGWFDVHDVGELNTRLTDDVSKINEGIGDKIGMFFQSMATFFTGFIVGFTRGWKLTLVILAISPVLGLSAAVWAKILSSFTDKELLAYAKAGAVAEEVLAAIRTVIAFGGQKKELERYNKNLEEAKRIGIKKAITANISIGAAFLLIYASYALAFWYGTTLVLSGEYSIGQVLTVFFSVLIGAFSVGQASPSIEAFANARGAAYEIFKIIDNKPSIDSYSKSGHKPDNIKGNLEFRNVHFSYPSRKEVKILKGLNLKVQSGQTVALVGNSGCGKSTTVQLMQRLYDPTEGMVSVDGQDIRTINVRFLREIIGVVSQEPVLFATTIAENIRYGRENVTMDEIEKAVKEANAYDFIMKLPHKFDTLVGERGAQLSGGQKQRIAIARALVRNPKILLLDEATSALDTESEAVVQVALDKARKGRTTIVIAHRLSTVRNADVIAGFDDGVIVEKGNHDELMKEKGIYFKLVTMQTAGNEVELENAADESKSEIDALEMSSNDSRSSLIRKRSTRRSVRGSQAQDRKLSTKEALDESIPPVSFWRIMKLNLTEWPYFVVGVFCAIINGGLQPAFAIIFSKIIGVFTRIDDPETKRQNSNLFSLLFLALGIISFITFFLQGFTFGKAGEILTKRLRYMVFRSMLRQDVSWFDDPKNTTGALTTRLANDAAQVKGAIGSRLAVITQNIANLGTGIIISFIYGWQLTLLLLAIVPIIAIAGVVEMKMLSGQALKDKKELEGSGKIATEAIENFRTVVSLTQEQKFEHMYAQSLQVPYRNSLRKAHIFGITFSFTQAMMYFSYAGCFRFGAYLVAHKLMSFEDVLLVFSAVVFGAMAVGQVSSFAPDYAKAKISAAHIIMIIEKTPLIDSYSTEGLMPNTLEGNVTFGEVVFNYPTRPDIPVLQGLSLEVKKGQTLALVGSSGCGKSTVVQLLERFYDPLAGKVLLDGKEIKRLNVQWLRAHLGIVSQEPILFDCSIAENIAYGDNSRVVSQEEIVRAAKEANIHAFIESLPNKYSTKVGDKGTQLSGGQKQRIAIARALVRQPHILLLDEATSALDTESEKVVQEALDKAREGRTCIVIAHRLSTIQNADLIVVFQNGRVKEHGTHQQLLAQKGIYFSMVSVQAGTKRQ

CC[C@@H]1CN2CC[C@]34c5ccccc5-n5c3c(cc(C(=O)NCc3cc(OC)c(OC)c(OC)c3)c5=O)[C@H]1C[C@H]24
fold change (FC) [1]: 1.5 | fold change (FC) [2]: 2.5 | Activity (KB): Dose-dependent effect | fold change (FC) [3]: 20 | Kd [4]: 4.42 µM | fold change (FC) [5]: 3.8 | Activity (KBV20C): Dose-dependent effect | IC50 [6]: 0.38 µM | fold change (FC) [7]: 2.1 | fold change (FC) [8]: 0.6 | fold change (FC) [9]: 1 | inhibition (Homo sapiens [10]): Active | fold change (FC) [11]: 93.8

CC[C@@H]1CN2CC[C@]34C(=C(C(=O)OC)[C@H]1C[C@H]23)Nc1ccccc14
fold change (FC) [12]: 3.8 | Activity (KB): Dose-dependent effect | Kd [4]: 92 µM | Activity (KBV20C): Dose-dependent effect | fold change (FC) [13]: 0.2 | inhibition (Homo sapiens [10]): Active | fold change (FC) [11]: 2.5 | fold change (FC) [14]: 0.1

C/C=C1\CN2CC[C@]34c5ccccc5-n5c3c(cc(C(=O)OC)c5=O)[C@H]1C[C@H]24
fold change (FC) [12]: 3.8 | Activity (KB): Dose-dependent effect | Kd [4]: 16.1 µM | Activity (KBV20C): Dose-dependent effect | Activity (Homo sapiens [15]): Active | fold change (FC) [13]: 0.3 | fold change (FC) [11]: 2.1 | fold change (FC) [14]: 0.2

CC[C@@H]1CN2CC[C@]34c5ccccc5-n5c3c(cc(C(=O)OC)c5=O)[C@H]1C[C@H]24 [LEUCONICINE B]
fold change (FC) [12]: 6.8 | Activity (KB): Dose-dependent effect | Kd [4]: 13.8 µM | Activity (KBV20C): Dose-dependent effect | Activity (Homo sapiens [15]): Active | fold change (FC) [13]: 0.3 | fold change (FC) [11]: 3.8 | fold change (FC) [14]: 0.2

CC[C@@H]1CN2CC[C@]34c5ccccc5-n5c3c(cc(C(N)=O)c5=O)[C@H]1C[C@H]24 [LEUCONICINE A]
fold change (FC) [12]: 5 | Activity (KB): Dose-dependent effect | Kd [4]: 14.1 µM | Activity (KBV20C): Dose-dependent effect | fold change (FC) [13]: 0.6 | fold change (FC) [11]: 3.8 | fold change (FC) [14]: 0.3

C/C=C1\CN2CC[C@]34C(=C(C(=O)OC)[C@H]1C[C@H]23)Nc1ccccc14
fold change (FC) [12]: 3.8 | Activity (KB): Dose-dependent effect | Kd [4]: 99 µM | Activity (KBV20C): Dose-dependent effect | Activity (Homo sapiens [15]): Active | fold change (FC) [13]: 0.4 | fold change (FC) [11]: 2.5 | fold change (FC) [14]: 0.2

C/C=C1\CN2CC[C@]34C(=C(C=O)[C@H]1C[C@H]23)Nc1ccccc14
fold change (FC) [12]: 2.1 | Activity (KB): Dose-dependent effect | Kd [4]: 81 µM | Activity (KBV20C): Dose-dependent effect | Activity (Homo sapiens [15]): Active | fold change (FC) [13]: 0.3 | fold change (FC) [11]: 2.1 | fold change (FC) [14]: 0.2
